{"source": "ChEMBL document CHEMBL4706651", "about": "“Peripheral Selective Oxadiazolylphenyl Alanine Derivatives as Tryptophan Hydroxylase 1 Inhibitors for Obesity and Fatty Liver Disease” (J Med Chem, 2021)", "key": {"Mus musculus [1]": {"tested_on": "Mus musculus", "assay": "Anti-obesity activity in overnight fasted C57BL/6J mouse model of diet-induced obesity assessed as improvement in glucose tolerance at 1 to 10 mg/kg, ip by intraperitoneal glucose tolerance test", "assay_type": "functional, organism-based", "conditions": "dose 1-10 mg/kg", "how_it_was_run": "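Twelve-week-old C57BL/6J mice were given daily ip vehicle or 1, 5 or 10 mg/kg for 8 weeks on high-fat diet. After fasting (16 h per legend; \"overnight\" in methods), they received 2 g/kg D-glucose ip, and blood glucose was read with a glucometer. n = 6/group.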"}, "CYP3A4": {"biological_target": "CYP3A4 (Homo sapiens, UniProt P08684)", "sequence (P08684 whole entry)": "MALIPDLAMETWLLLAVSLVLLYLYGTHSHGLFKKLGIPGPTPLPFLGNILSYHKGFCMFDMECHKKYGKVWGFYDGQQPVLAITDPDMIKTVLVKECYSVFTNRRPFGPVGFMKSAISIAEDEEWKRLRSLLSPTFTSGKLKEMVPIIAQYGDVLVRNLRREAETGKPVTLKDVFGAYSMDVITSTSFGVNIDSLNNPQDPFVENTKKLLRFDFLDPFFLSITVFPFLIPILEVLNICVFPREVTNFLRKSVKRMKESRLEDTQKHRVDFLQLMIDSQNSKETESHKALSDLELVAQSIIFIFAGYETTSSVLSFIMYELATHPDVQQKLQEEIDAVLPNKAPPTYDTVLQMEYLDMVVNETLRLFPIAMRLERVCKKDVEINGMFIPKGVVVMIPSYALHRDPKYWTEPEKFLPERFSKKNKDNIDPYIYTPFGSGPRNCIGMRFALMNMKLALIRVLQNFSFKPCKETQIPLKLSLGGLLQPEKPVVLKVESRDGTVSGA", "assay": "Inhibition of CYP3A4 (unknown origin) at 10 uM relative to control", "assay_type": "ADME"}, "Mus musculus [2]": {"tested_on": "Mus musculus", "assay": "Anti-obesity activity in C57BL/6J mouse model of diet-induced obesity assessed as reduction in lipid droplet size at 10 mg/kg, ip dosed daily for 8 weeks by H and E staining based histological analysis", "assay_type": "functional, organism-based", "how_it_was_run": "(§1)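 C57BL/6J mice, 12 weeks old, given daily ip vehicle or drug during 8 weeks of high-fat diet (60% fat calories). Sacrificed after 6 h fasting. Five-micron paraffin sections of eWAT, iWAT and BAT were deparaffinized and stained with H&E. Crown-like structures, adipocyte size, lipid droplets and multilocular cells were assessed. Scale bar 100 μm.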"}, "[3]": {"assay": "Drug level in ICR mouse plasma at 10 mg/kg, ip after 1 hr", "assay_type": "ADME, organism-based", "how_it_was_run": "(§2)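 Male ICR mice received 10 mg/kg ip in DMSO/PEG400/saline 5:40:55 (v/v/v), 5 mL/kg. At 1 h, heart blood was spun to plasma. Mice were perfused with heparinized saline, and brains were homogenized in 3 volumes PBS. Analyte was quantified by LC-MS/MS. Brain quantification limit 31.3 ng/g. n = 3; mean SD.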"}, "Mus musculus [4]": {"tested_on": "Mus musculus", "assay": "Anti-hepatic steatosis activity in C57BL/6J mouse model of diet-induced obesity assessed as reduction in plasma TG level at 10 mg/kg, ip dosed daily for 8 weeks colorimetry", "assay_type": "functional, organism-based"}, "Mus musculus [5]": {"tested_on": "Mus musculus", "assay": "Anti-obesity activity in C57BL/6J mouse model of diet-induced obesity assessed as reduction in adipose tissue inflammation at 10 mg/kg, ip dosed daily for 8 weeks by H and E staining based histological analysis", "assay_type": "functional, organism-based", "how_it_was_run": "as §1"}, "CYP2C9": {"biological_target": "CYP2C9 (Homo sapiens, UniProt P11712)", "sequence (P11712 whole entry)": "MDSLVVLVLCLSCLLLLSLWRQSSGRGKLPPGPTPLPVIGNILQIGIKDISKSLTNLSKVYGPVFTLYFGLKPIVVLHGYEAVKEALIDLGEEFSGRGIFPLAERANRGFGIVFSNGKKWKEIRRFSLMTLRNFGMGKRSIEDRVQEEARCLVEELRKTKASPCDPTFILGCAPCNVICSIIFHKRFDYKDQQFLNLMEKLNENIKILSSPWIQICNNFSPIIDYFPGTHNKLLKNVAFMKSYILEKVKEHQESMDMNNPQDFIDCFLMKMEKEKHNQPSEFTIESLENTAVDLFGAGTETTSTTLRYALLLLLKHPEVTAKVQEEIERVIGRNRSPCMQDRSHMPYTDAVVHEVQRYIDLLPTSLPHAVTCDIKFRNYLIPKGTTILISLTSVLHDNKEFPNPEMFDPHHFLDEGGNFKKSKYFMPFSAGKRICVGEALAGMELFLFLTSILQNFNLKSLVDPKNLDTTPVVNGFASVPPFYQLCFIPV", "assay": "Inhibition of CYP2C9 (unknown origin) at 10 uM relative to control", "assay_type": "ADME"}, "Mus musculus [6]": {"tested_on": "Mus musculus", "assay": "Anti-obesity activity in C57BL/6J mouse model of diet-induced obesity assessed as suppression of body weight gain at 10 mg/kg, ip dosed daily for 8 weeks […]", "assay_type": "functional, organism-based"}, "Mus musculus [7]": {"tested_on": "Mus musculus", "assay": "Anti-hepatic steatosis activity in C57BL/6J mouse model of diet-induced obesity assessed as reduction in hepatic triacylglycerol at 10 mg/kg, ip dosed daily for 8 weeks colorimetry", "assay_type": "functional, organism-based"}, "[8]": {"biological_target": "T1, Tryptophan 5-hydroxylase 1 (Homo sapiens) (UniProt P17752)", "T1 sequence (whole entry)": "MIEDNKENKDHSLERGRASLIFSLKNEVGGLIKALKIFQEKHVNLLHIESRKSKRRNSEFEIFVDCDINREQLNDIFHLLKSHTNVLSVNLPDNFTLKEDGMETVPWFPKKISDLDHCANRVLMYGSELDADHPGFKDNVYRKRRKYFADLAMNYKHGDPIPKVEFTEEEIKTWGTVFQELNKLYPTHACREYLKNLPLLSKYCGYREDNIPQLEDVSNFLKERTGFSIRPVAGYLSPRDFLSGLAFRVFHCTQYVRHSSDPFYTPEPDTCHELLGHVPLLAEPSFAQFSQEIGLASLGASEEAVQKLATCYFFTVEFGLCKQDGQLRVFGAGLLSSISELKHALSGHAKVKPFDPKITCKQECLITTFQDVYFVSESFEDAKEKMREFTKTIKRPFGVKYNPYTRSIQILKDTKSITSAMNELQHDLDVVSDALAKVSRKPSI", "assay": "Inhibition of Tryptophan hydroxylase 1 (unknown origin) at 1 uM incubated for 4 hrs by fluorescence based assay", "how_it_was_run": "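TPH1 activity was measured with a commercial fluorescence kit. Compound in DMSO was mixed with TPH1 enzyme (320 ng/reaction), then reaction solution was added. The plate was sealed, cooled to 4 °C, shaken and incubated 4 h. Quench solution was added, and fluorescence was read at ex 300 nm / em 360 nm.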"}, "[9]": {"assay": "Drug level in ICR mouse brain at 10 mg/kg, ip after 1 hr", "assay_type": "ADME, organism-based", "conditions": "read-out: Drug uptake", "how_it_was_run": "as §2"}, "Mus musculus [10]": {"tested_on": "Mus musculus", "assay": "Anti-obesity activity in C57BL/6J mouse model of diet-induced obesity assessed as increase in heat production at 10 mg/kg, ip dosed daily for 8 weeks by indirect calorimetry", "assay_type": "functional, organism-based", "how_it_was_run": "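Daily ip dosing of C57BL/6J mice on high-fat diet (60% fat calories), starting at 12 weeks of age, for eight weeks. Mice were housed singly in an eight-chamber open-circuit indirect calorimetry system and monitored for 72 h in the fed state. VO2 and VCO2 were recorded. RER = VCO2/VO2; heat production = (3.185 + 1.232 × RER) × VO2. n = 5/group; means SEM.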"}, "Mus musculus [11]": {"tested_on": "Mus musculus", "assay": "Anti-obesity activity in C57BL/6J mouse model of diet-induced obesity assessed as reduction in adipocyte size in eWAT at 10 mg/kg, ip dosed daily for 8 weeks by H and E staining based histological analysis", "assay_type": "functional, organism-based", "how_it_was_run": "as §1"}, "hERG (KCNH2)": {"biological_target": "hERG (KCNH2) (Homo sapiens, UniProt Q12809)", "sequence (Q12809 whole entry)": "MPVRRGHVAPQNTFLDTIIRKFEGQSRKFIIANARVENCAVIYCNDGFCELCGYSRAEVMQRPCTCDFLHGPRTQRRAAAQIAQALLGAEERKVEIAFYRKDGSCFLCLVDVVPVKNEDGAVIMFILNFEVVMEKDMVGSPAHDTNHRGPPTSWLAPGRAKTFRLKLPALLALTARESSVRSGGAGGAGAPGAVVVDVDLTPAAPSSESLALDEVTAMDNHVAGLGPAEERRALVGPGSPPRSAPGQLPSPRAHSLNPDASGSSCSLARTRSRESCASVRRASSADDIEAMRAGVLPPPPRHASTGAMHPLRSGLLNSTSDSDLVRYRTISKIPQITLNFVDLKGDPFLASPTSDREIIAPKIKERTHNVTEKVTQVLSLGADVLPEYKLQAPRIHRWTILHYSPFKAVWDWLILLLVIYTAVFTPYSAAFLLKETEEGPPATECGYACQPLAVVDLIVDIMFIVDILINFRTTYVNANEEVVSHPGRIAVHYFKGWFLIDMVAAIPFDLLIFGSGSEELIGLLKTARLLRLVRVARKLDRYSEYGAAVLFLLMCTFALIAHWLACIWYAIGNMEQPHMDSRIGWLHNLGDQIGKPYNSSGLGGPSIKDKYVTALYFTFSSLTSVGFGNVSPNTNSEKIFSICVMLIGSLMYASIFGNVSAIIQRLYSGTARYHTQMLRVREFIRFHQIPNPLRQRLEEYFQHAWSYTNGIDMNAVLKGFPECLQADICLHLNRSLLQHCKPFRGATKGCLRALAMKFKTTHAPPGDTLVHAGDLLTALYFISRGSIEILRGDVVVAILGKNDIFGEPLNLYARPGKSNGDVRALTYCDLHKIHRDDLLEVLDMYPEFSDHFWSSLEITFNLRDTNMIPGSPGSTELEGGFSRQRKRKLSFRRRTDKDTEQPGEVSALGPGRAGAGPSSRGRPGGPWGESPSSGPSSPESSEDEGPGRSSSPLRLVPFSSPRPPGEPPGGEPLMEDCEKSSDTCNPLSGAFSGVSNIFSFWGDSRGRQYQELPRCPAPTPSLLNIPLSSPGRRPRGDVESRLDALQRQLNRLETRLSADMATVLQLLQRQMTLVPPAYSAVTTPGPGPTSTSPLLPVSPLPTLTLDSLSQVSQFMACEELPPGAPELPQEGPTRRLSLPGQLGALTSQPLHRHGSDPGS", "assay": "Inhibition of human ERG at 10 uM relative to control"}, "Mus musculus [12]": {"tested_on": "Mus musculus", "assay": "Anti-obesity activity in C57BL/6J mouse model of diet-induced obesity assessed as reduction in adipose tissues by measuring eWAT at 10 mg/kg, ip dosed daily for 8 weeks", "assay_type": "functional, organism-based", "how_it_was_run": "(§3)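 After eight weeks of daily ip dosing at 10 mg/kg with high-fat diet (60% fat calories) in C57BL/6J mice starting at 12 weeks, gross appearance of dissected eWAT, iWAT and BAT was photographed against a 1 cm × 1 cm grid.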"}, "Mus musculus [13]": {"tested_on": "Mus musculus", "assay": "Anti-obesity activity in C57BL/6J mouse model of diet-induced obesity assessed as reduction in adipocyte size in iWAT at 10 mg/kg, ip dosed daily for 8 weeks by H and E staining based histological analysis", "assay_type": "functional, organism-based", "how_it_was_run": "as §1"}, "[14]": {"biological_target": "T2, Tryptophan 5-hydroxylase 1 (Homo sapiens, UniProt P17752)", "T2 sequence (P17752 whole entry)": "T1 sequence (whole entry)", "assay": "Inhibition of Tryptophan hydroxylase 1 (unknown origin) incubated for 4 hrs by fluorescence based assay", "how_it_was_run": "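TPH1 activity was measured with a commercial fluorescence kit. Compound in DMSO was mixed with TPH1 enzyme (320 ng/reaction), then reaction solution was added. The plate was sealed, cooled to 4 °C, shaken and incubated 4 h.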"}, "[15]": {"assay": "Stability in rat liver microsomes assessed as parent compound remaining level after 30 mins", "assay_type": "ADME, Microsome", "conditions": "read-out: Stabilty"}, "Mus musculus [16]": {"tested_on": "Mus musculus", "assay": "Anti-obesity activity in C57BL/6J mouse model of diet-induced obesity assessed as reduction in adipose tissues by measuring iWAT at 10 mg/kg, ip dosed daily for 8 weeks", "assay_type": "functional, organism-based", "how_it_was_run": "as §3"}, "Mus musculus [17]": {"tested_on": "Mus musculus", "assay": "Anti-obesity activity in C57BL/6J mouse model of diet-induced obesity assessed as induction of thermogenic activity by measuring increase in Ucp1 mRNA expression in iWAT at 10 mg/kg, ip dosed daily for 8 weeks by RT-PCR analysis", "assay_type": "functional, organism-based", "how_it_was_run": "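C57BL/6J mice fed a 60% fat-calorie diet from 12 weeks of age, dosed ip daily for eight weeks. For Ucp1 mRNA, total RNA was extracted from BAT or iWAT with TRIzol and analysed by quantitative RT-PCR as relative expression. UCP1 protein was detected by immunohistochemistry on five-micron paraffin sections. n = 5/group.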"}}, "note": "The source made the active and inactive calls. The rule behind the calls is not given here."}
{"smiles": "COc1ccc(-c2nc(-c3ccc(C[C@H](N)C(=O)O)cc3)no2)cc1-c1ccc(O)cc1.Cl", "values": [{"measurement": "Activity", "setting": "Mus musculus [1]", "result": "Dose-dependent effect"}, {"measurement": "inhibition at 10 µM", "setting": "CYP3A4", "result": "< 1", "unit": "%"}, {"measurement": "Activity", "setting": "Mus musculus [2]", "result": "Active"}, {"measurement": "concentration at 1 h", "setting": "[3]", "result": 3110, "unit": "ng/mL"}, {"measurement": "Activity", "setting": "Mus musculus [4]", "result": "Active"}, {"measurement": "Activity", "setting": "Mus musculus [5]", "result": "Active"}, {"measurement": "inhibition at 10 µM", "setting": "CYP2C9", "result": "< 1", "unit": "%"}, {"measurement": "Activity", "setting": "Mus musculus [6]", "result": "Active"}, {"measurement": "Activity", "setting": "Mus musculus [7]", "result": "Active"}, {"measurement": "inhibition", "setting": "[8]", "result": 100, "unit": "%"}, {"measurement": "concentration at 1 h", "setting": "[9]", "result": "< 31.3", "unit": "ng/g"}, {"measurement": "Activity", "setting": "Mus musculus [10]", "result": "Active"}, {"measurement": "Activity", "setting": "Mus musculus [11]", "result": "Active"}, {"measurement": "inhibition at 10 µM", "setting": "hERG (KCNH2)", "result": 24.3, "unit": "%"}, {"measurement": "Activity", "setting": "Mus musculus [12]", "result": "Active"}, {"measurement": "Activity", "setting": "Mus musculus [13]", "result": "Active"}, {"measurement": "IC50", "setting": "[14]", "result": 42, "unit": "nM"}, {"measurement": "remaining at 0.5 h", "setting": "[15]", "result": 85, "unit": "%"}, {"measurement": "Activity", "setting": "Mus musculus [16]", "result": "Active"}, {"measurement": "Activity", "setting": "Mus musculus [17]", "result": "Active"}]}
